Bioassay records: PubChem, several laboratories
Rows were chosen to be rich in hits. Some 1.8% of all compounds tested hit in one or more screens of this group.
697 NFkB inh = inhibitors of PMA/ionomycin-induced NF-kB reporter, 697 cells, primary screen, B-cell NF-kB inhibitor project, cell-based, luminescence, uHTS | 697 B-cell NF-kB luciferase reporter, 16 h | inhibition, % at 4 µM | 330,000 compounds, 0.33% hits; in the data active = inhibition above about 35%
Jurkat NFkB inh = inhibitors of induced NF-kB luciferase reporter, primary screen, TCR NF-kB activation inhibitor project, cell-based, luminescence, uHTS. inhibition, % at 4 µM. 330,000 compounds, 0.53% hits. Jurkat, PMA/ionomycin-induced NF-kB luciferase reporter. AID 435003, 2010; in the data active = inhibition above about 50%
GalR3 antagonist = GalR3 antagonists in HEK293 cells, primary screen, cell-based, fluorescence readout; Galanin receptor type 3 (Homo sapiens), O60755; inhibition, % at 3 µM; HEK293 GalR3-CNG cAMP membrane potential fluorescence; galR3 body fused to GalR1 C-terminus; 360,000 compounds, 0.44% hits;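 active = inhibition above the screen-wide average plus 3 SD, cut at about 13% in these data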;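 note: forskolin and galanin both at EC90 stimulate the cells; cAMP rise reported by CNG channel membrane potential dye signal; 0% = forskolin plus galanin with DMSO and 100% = forskolin alone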
Target sequence (O60755 1-299 limits assumed): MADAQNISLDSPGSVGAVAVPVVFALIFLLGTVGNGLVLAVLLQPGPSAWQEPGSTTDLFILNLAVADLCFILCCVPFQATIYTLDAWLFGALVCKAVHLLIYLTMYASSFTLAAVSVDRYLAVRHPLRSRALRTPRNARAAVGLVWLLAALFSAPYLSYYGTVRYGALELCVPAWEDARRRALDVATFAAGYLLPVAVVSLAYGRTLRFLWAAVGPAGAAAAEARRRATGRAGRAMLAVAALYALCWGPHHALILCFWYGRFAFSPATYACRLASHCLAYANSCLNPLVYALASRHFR
NR2E3 ag-1 = NR2E3 agonists in two-hybrid cells, primary screen, cell-based, luminescence, CHO-S, Gal4-NCOR/VP16-NR2E3; Photoreceptor-specific nuclear receptor (Homo sapiens), Q9Y5X4; luciferase; inhibition of corepressor binding, % at 3.98 µM; 360,000 compounds, 0.35% hits; AID 602229, 2012;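 active = inhibition above the mean of all tested compounds plus 3 SD, cut at about 70% in these data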;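 note: 0% = DMSO with NR2E3 transfected cells and 100% = cells lacking NR2E3 construct; higher means lower luciferase signal from less NR2E3 corepressor binding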
Target sequence (Q9Y5X4 whole entry, looked up, the tested form may be a part): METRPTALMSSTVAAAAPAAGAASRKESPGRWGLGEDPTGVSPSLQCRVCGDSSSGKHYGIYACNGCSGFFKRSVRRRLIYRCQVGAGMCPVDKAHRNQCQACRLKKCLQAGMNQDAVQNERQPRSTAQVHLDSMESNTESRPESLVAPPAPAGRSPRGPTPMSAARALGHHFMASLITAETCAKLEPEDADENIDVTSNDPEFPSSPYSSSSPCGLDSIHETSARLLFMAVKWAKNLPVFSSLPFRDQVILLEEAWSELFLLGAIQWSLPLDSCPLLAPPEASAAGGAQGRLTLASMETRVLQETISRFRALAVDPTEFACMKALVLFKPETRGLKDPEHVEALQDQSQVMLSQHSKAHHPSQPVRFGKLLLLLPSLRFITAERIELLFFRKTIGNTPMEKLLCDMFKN
NR2E3 ag-2 = inhibitors of NR2E3-RetCOR corepressor binding, primary screen, NR2E3 agonist project, biochemical, TR-FRET, GST-NR2E3, biotin-RetCOR; AID 2300, 2010; inhibition of corepressor binding, % at 4.78 µM; Photoreceptor-specific nuclear receptor (Homo sapiens), Q9Y5X4; 1536-well; 320,000 compounds, 0.12% hits;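 active = percent inhibition above the cutoff of mean plus 3 SD of all tested compounds, set per screening campaign, cut at about 20% in these data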;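 note: 0% = DMSO wells and 100% = biotin wells as full block of FRET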
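Test system – NR2E3–RetCOR corepressor complex · Quantity – NR2E3 fusion 1.35 nM · Buffer or medium – Tris pH 7.5 · Incubation – Compound–protein incubation for 5 h at 4 °C · Technique – TR-FRET, Eu(K)-anti-GST donor, streptavidin-D2 acceptor, ex 340, em 617/671 nm · Evaluation – percent inhibition of 671/617 nm emission ratio versus biotin and DMSO controls · Plate – 1536-well format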
Gli-Sufu block = Gli-Sufu pathway antagonists, primary screen, luciferase luminescence, Sufu-KO-LIGHT cells, uHTS; Sufu-KO-LIGHT fibroblasts, Gli luciferase reporter luminescence; inhibition, % at 5 µM; 340,000 compounds, 0.74% hits;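 active = inhibition above about 55%, limit read from the data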;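 note: 0% = DMSO-treated cells and 100% = wells with medium but no cells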
Jurkat NFkB conf = PMA/ionomycin-induced NF-kB reporter inhibitors, Jurkat retest, confirmation, T-cell NF-kB inhibitor project, cell-based, luminescence, single concentration; Jurkat NF-kB luciferase, 16 h; inhibition, % at 4 µM; shares compounds with Jurkat NFkB inh; 2,700 compounds, 27% hits;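 active = inhibition reaching about 45% at 4 µM in either replicate, limit read from the data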;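 note: plate controls were PMA/ionomycin stimulated DMSO wells for no effect and unstimulated DMSO wells for full effect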
697 NFkB conf = PMA/ionomycin-induced NF-kB reporter inhibitors, 697 retest, confirmation, B-cell NF-kB inhibitor project, cell-based, luminescence, single concentration; inhibition, % at 4 µM; 2,000 compounds, 35% hits; shares compounds with 697 NFkB inh; 697 B-cell NF-kB luciferase, 16 h; AID 449746, 2010; in the data active = inhibition mostly above about 28%, no sharp cut-off; inactive = mostly below about 22%
Gli antag conf = Gli-SUFU pathway antagonists, confirmation, single concentration, luciferase luminescence, Sufu-KO-LIGHT cells; shares compounds with Gli-Sufu block; Gli luciferase reporter; inhibition, % at 5 µM; 2,500 compounds, 40% hits;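 active = mean inhibition at 5 µM reaching about 45%, limit read from the data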;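 note: plate controls were DMSO-treated cells for no effect and wells lacking cells for full effect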
SufuKO cytotox = cytotoxicity in Sufu-KO-LIGHT cells, confirmation, cytotoxicity control for Gli-SUFU antagonist project, cell-based, ATP luminescence, single concentration; shares compounds with Gli-Sufu block; cytotoxicity, % at 5 µM; 2,500 compounds, 32% hits; AID 651994, 2013;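 active = mean cytotoxicity at 5 µM above about 25%, limit read from the data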;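 note: cells exposed to compound overnight for roughly 16 to 18 hours; plate controls were DMSO wells with cells for no effect and medium without cells for full effect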
Wnt3a cs = Wnt3a reporter signal inhibition, confirmation, counter-screen for Gli-SUFU antagonist project, Wnt-LIGHT cells, luminescence, single concentration. shares compounds with Gli-Sufu block. Wnt3a-driven luciferase reporter. inhibition, % at 6.25 µM. 2,500 compounds, 20% hits;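 active = mean inhibition above about 25%, limit read from the data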
NR2E3 ag confirm = NR2E3 agonist confirmation in cells, cell-based, luminescence, CHO-S two-hybrid; shares compounds with NR2E3 ag-1; CHO-S mammalian two-hybrid NR2E3-NCOR, luciferase luminescence; inhibition, % at 3.98 µM; 2,300 compounds, 51% hits; AID 624378, 2012;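 active = average inhibition above a cutoff equal to the mean inhibition of all tested compounds plus one SD, cut at about 70% in these data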;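 note: 0% = DMSO in NR2E3 cells and 100% = DMSO in cells lacking NR2E3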
GAL4-VP16 luc = GAL4-VP16 reporter modulators, confirmation, counter-screen for NR2E3 agonist project, cell-based, luminescence, CHO-S, high throughput | 2,300 compounds, 29% hits | CHO-S GAL4-VP16 luciferase reporter | shares compounds with NR2E3 ag-1 | AID 624379, 2012 | inhibition, % at 3.98 µM;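 active = mean inhibition above a cutoff equal to the average over all tested compounds plus one standard deviation, cut at about 70% in these data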;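 note: luciferase from a UAS reporter driven by GAL4-VP16 transactivation; 0% = DMSO with VP16-transfected cells and 100% = DMSO with cells lacking VP16; higher means less reporter light so more repression of VP16 activity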
GalR3 conf = GalR3 antagonist hit confirmation, cell-based, fluorescence, triplicate; shares compounds with GalR3 antagonist; HEK293 GalR3 CNG cAMP biosensor, membrane potential fluorescence; galR3 fused to GalR1 carboxy tail; challenged with forskolin and galanin at EC90; inhibition, % at 3 µM; 1,600 compounds, 59% hits; AID 652245, 2013;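 active = inhibition above the primary screen's cutoff, the mean inhibition of all screened compounds plus 3 SD, cut at about 13% in these data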;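 note: 0% = forskolin plus galanin and 100% = forskolin alone with DMSO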
HEK-CNG parental = nonspecific cAMP agonists in parental HEK-CNG cells, counter-screen for GalR3 antagonist project, cell-based, fluorescence, high throughput; shares compounds with GalR3 antagonist; HEK293-CNG parental cells, cAMP membrane potential fluorescence; normalised: DMSO wells 0%, forskolin wells 100%; activation, % at 3 µM; 1,600 compounds, 10% hits; AID 652268, 2013; in the data active = activation above about 1.3%
* hit, by the source's call; i = inactive; . = not tested or not shown.

SMILES	697 NFkB inh	Jurkat NFkB inh	GalR3 antagonist	NR2E3 ag-1	NR2E3 ag-2	Gli-Sufu block	Jurkat NFkB conf	697 NFkB conf	NR2E3 ag confirm	GAL4-VP16 luc	GalR3 conf	HEK-CNG parental	others
CCCCCCn1c2c(c(=N)c3c1CCC3)CCC2	104.3*	64.6*	35.0*	10.8	0.0	89.2*	69.3*	33.9*	.	.	21.2*	0.3
CCCCOCCCNC(=O)C[C@H]1C[C@@]2(C(=O)OC)C(=C[C@H](C3CCCC3)O[C@@H]2C)N(Cc2ccccc2)C1=O	.	.	-3.6	.	.	.	.	.	.	.	.	.
CCCC(=O)Nc1ccc(-c2nc3cc(C)c(C)cc3o2)cc1	-383.0	-166.7	-7.7	-240.0	7.1	-110.9	-111.7	-296.8	.	.	.	.
COC(=O)C1=C(C)N(Cc2cccc(C(F)(F)F)c2)C(=NCc2cc(OC)c(OC)c(OC)c2)NC1CCc1ccccc1 (configuration not stated)	.	.	-6.9	.	.	.	.	.	.	.	.	.
CC(=O)c1c(C)[nH]c(C(=O)OCC(=O)Nc2ccc(C)cc2[N+](=O)[O-])c1C	48.5*	61.7*	12.9*	81.5*	5.4	77.3*	68.8*	26.7	98.5*	89.5*	106.5*	-1.0	Gli antag conf=80.0*;SufuKO cytotox=26.5*;Wnt3a cs=27.6*
O=C(Nc1ccccn1)c1sc2cccc(F)c2c1Cl	-242.3	-170.4	2.8	-140.4	-0.7	-61.2	-103.4	.	.	.	.	.
COc1cccc(N2CCN(c3ncnc4c3cnn4-c3ccc(C)cc3C)CC2)c1	22.0	86.9*	67.2*	43.1	3.2	13.9	69.8*	.	.	.	97.0*	-0.1
COc1cc(NC(=O)COc2cc(O)c3c(c2)OC(C)(C)CC3=O)cc(OC)c1OC	59.5*	57.5*	44.8*	82.3*	-1.3	69.5*	75.7*	47.8*	58.9	84.1*	101.5*	0.2
Cc1cc(NCc2ccccc2)n2ncc(-c3ccccc3)c2n1	i	-135.5	-3.3	-195.7	2.3	-76.0	.	-396.6	.	.	.	.
COc1ccc(C(=O)Nc2ccc3ccccc3c2)c(OC)c1	-280.1	-181.1	-4.5	-112.2	-2.2	-83.7	-123.2	-383.4	.	.	.	.
COc1ccc(CN(C)c2ccc(S(=O)(=O)N3CCN(C)CC3)cc2[N+](=O)[O-])cc1OC	87.3*	68.2*	102.7*	94.5*	3.4	74.5*	74.7*	97.2*	95.9*	84.8*	127.4*	0.3	Gli antag conf=74.4*;SufuKO cytotox=35.3*;Wnt3a cs=45.2*
CSc1nn(CCC#N)c(=O)[nH]c1=O	.	.	0.0	.	.	.	.	.	.	.	.	.
CN(CC(=O)Nc1cccc(F)c1)C(=O)c1cc(S(=O)(=O)N2CCN(c3ccccc3)CC2)ccc1Cl	-2.9	-3.0	-4.9	53.6	2.0	9.3	.	.	36.9	43.8	.	.
Cc1cc(N2CCN(c3nc4ccccc4s3)CC2)n2ncnc2n1	53.7*	61.7*	23.9*	73.1*	0.8	71.2*	54.0*	42.0*	94.1*	76.5*	37.0*	-0.1	Gli antag conf=66.1*;SufuKO cytotox=38.5*;Wnt3a cs=-18.8
CC(C)(C)c1ccc(-n2ncc3c2CCCC3NC(=O)CCN2CCCO2)cc1 (configuration not stated)	-28.4	-1.5	1.7	66.2	0.7	8.3	.	.	-9.3	40.8	.	.
COc1ccc(-c2ccc3oc(-c4ccc(OC)cc4)c(C#CCO)c3c2)cc1	-38.8	73.2*	95.0*	-6.8	-3.9	5.5	56.9*	.	.	.	109.5*	-1.2
Cc1ccc(NC(=O)CSc2nc3ccccc3c(=O)[nH]2)cc1[N+](=O)[O-]	-14.2	-8.0	2.8	56.0	.	2.1	.	.	45.9	59.7	.	.
CC(C)(C)c1ccc(C(=O)Nc2ccc(Oc3cccnc3)nc2)cc1	-38.2	51.7*	110.7*	-12.6	-0.3	-5.3	48.1	.	.	.	114.5*	-0.3
O=C(Nc1ccc(S(=O)(=O)Nc2ccccc2)cc1)c1ccc(CN2CCOCC2)cc1	13.5	64.4*	98.2*	0.9	2.7	25.0	64.7*	.	.	.	109.8*	-0.7
CCn1cc(C(=O)NC2CCCc3c2cnn3-c2cccc(C)c2C)cn1 (configuration not stated)	-25.8	73.8*	97.0*	104.9*	-0.1	.	66.2*	.	94.8*	88.3*	113.9*	-0.5
CCCCCCCCCn1ccc(=N)cc1	45.4*	92.2*	95.6*	12.4	-0.1	88.8*	76.8*	57.8*	.	.	109.5*	0.2
